Screening results from PubChem.
N-glyco inh – blocks N-linked glycosylation in D54 reporter cells; D54 ERlucT glycosylation luciferase reporter, 24 h; percent of 100 nM tunicamycin response; reporter increase, % at 12.5 µM; 360,000 tested, 0.23% active; AID 588692;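 active means mean luciferase reporter signal, scaled so untreated is 0 and the glycosylation-blocking control 100, at or above a set limit in every replicate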;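 further: luciferase carries N-glycosylation sites so blocking glycosylation raises the light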
FN deposition inh – fibronectin deposition inhibition | AH1F fibroblasts, Alexa488-fibronectin deposition fluorescence, overnight | inhibition, % at 12.6 µM | 350,000 tested, 0.086% active;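 active means mean inhibition across replicates of 30% or more, regardless of how many single replicates reach that level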
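Test system: AH1F fibroblast monolayer depositing Alexa488-labelled fibronectin into matrix. Input: 10000 cells per well. Technique: fluorescence, ex 485 nm, em 525 nm. Buffer or medium: DMEM plus 2% serum, read in PBS. Timing: 1 h cell adhesion before compound, then overnight fibronectin incubation. Compound: single dose, pinned. Read-out basis: inhibition from reduced deposited-fibronectin fluorescence.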
PAX8 inh HTS – PAX8 transcriptional activity inhibition. RMG-I TPO-luciferase reporter, SteadyGlo, 24 h. inhibition, % at 12.6 µM. 360,000 tested, 1.2% active;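 active means mean replicate inhibition at least 60% with every replicate also reaching 60%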;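 further: luciferase light reporting Pax8 driven TPO promoter activity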
EWS-Fli block – inhibitors of EWS/Fli oncoprotein transcriptional activity | 350,000 tested, 0.67% active | AID 651661 | inhibition, % at 12.6 µM | A673 NR0B1-luciferase reporter, viability-normalised;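 active means mean inhibition of at least 50% after viability correction, with every replicate also passing that limit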;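 further: firefly luciferase signal divided by Alamar Blue viability fluorescence both relative to DMSO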
AF4-AF9 inh – blocks AF4 peptide binding to human AF9 | AlphaScreen, biotin-AF4 peptide binding to FLAG-AF9 | inhibition, % at 10 µM | 350,000 tested, 0.47% active;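 active means every replicate reaching a set inhibition limit, whatever the replicate mean, cut at about 25% in these data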
Target sequence (P42568 whole entry, looked up): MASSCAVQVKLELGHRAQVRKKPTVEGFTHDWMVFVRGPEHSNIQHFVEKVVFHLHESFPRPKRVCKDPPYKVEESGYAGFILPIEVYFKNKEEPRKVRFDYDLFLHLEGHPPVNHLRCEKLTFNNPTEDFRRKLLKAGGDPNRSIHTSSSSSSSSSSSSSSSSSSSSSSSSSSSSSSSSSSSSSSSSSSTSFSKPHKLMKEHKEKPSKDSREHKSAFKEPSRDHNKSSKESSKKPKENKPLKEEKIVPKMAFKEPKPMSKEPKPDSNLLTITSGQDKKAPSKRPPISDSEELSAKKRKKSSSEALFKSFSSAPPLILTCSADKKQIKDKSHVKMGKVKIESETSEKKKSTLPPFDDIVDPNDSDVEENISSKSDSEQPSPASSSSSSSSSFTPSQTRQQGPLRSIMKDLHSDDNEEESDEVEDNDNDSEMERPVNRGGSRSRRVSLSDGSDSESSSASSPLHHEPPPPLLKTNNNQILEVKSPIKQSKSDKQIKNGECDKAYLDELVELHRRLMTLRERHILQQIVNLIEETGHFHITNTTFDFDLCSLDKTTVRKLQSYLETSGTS
HIV Env fusion – HIV envelope-mediated fusion inhibition. HeLa-JRFL Env/CEM21 cell fusion, luciferase. 360,000 tested, 1.1% active. inhibition, % at 12.3 µM;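 active means mean replicate inhibition score of at least 50 and every replicate individually at or above 50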
A number is an active result; - = inactive; . = no result shown; [ ] = another dose, or the depositor's remark. This is a sample that favours compounds with a hit; in the whole collection about 2.5% have one here.

SMILES	N-glyco inh	FN deposition inh	PAX8 inh HTS	EWS-Fli block	AF4-AF9 inh	HIV Env fusion
COC(=O)C1=C(C)N(C)C(=NCc2ccc3c(c2)OCO3)NC1c1ccc(C(F)(F)F)cc1 (stereo not given)	.	-	-	-	-	57.2
CCC(=O)N1[C@@H]2c3ccc(/C=C/c4ccccc4)c(=O)n3C[C@@H]2[C@@H](CO)[C@@H]1C(=O)OC	.	.	-	-	-	.
O=C(NC1CCC1)[C@H]1[C@H](CO)[C@H]2Cn3c(ccc(-c4ccccc4F)c3=O)[C@H]2N1Cc1ccccn1	.	.	-	-	-	.
O=C(C1CCCC1)N1[C@H](CO)[C@@H]2c3ccccc3NC[C@@H]21	.	-	.	-	-	.
COC(=O)C1=C(C)N(Cc2ccc(Cl)cc2)C(=S)NC1c1ccc(Cl)cc1 (stereo not given)	.	-	-	-	.	60.6
O=C(COC(=O)/C=C/c1ccc2c(c1)OCO2)Nc1ccccc1	-	.	-	-	-	-
O=C(N/N=C(\c1ccccc1)c1ccccn1)c1ccccc1Cl	-	.	72	.	-	-
CC(C)CC(NC(=O)c1ccc(Cl)cc1)C(=O)OCC(=O)c1ccc2c(c1)NC(=O)CO2 (stereo not given)	60	.	.	.	.	.
Oc1ccc(F)c2cccnc12	-	-	94	-	-	-
CCOC(=O)c1sc(NC(=O)c2ccccc2OC)nc1C	-	-	-	86	-	-
NC1(C(=O)O)CSSC1	73.3	-	.	-	48.2	-
OCC1CCCN(C(=S)Nc2ccc(OC(F)F)cc2)C1 (stereo not given)	-	-	136	-	-	.
COc1ccc(-c2nc(CC(=O)Nc3cccc(S(=O)(=O)NC4=NCCC4)c3)cs2)cc1	-	-	74	-	-	.
Cc1ccc(S(=O)(=O)NCC(=O)N2CCC(C)CC2)cc1	-	-	-	-	48	-
Cc1ccc(CSc2nnc(SCC(=O)N/N=C/c3ccc(C(=O)O)cc3)s2)cc1	-	-	-	60.4	-	-
CN(C)CC#Cc1ccc([C@H]2[C@H]3CN(C(=O)c4cccnc4)CC(=O)N3[C@H]2CO)cc1	.	.	-	-	35	.
CCCCCCCCN1C(=O)[C@H](CC(=O)NCc2ccccc2)C[C@@]2(C(=O)OCC)CCCC=C12	.	.	-	-	-	-
COc1ccc2c3c(n(C)c2c1)[C@H](CO)N(C(=O)Nc1ccc(F)cc1)CC31CCN(S(=O)(=O)c2cn(C)cn2)CC1	.	.	.	-	-	-
Cc1ccc2nc(C)cc(Nc3ccc4c(c3)OCCO4)c2c1	-	-	-	.	.	-
O=C(C[C@@H]1C[C@H]2c3cc(NC(=O)C4CCOCC4)ccc3O[C@H]2[C@@H](CO)O1)NCc1ccccc1	.	-	-	-	-	90[16.7 µM]
Cn1nc(C(F)(F)F)c(/C=N/OC(=O)c2ccccc2)c1Sc1ccc(Cl)cc1	-	.	.	.	.	.
C[C@@H]1CN([C@@H](C)CO)C(=O)Cc2cc(NC(=O)C3CCCCC3)ccc2O[C@@H]1CN(C)S(=O)(=O)c1ccccc1	.	.	.	-	-	.
Cc1nn(Cc2ccc([N+](=O)[O-])cc2)c(=O)n1N(C)c1ncc(C(F)(F)F)cc1Cl	-	-	-	.	.	63.5
O=S1(=O)c2ccc(Br)cc2OC(COCc2ccccc2)CN1Cc1ccccc1 (stereo not given)	-	-	-	-	-	-
Cc1cccc(NC(=O)c2cc(S(=O)(=O)N3CCOCC3)cn2C)c1C	-	-	-	-	-	-
SMILES	N-glyco inh	FN deposition inh	PAX8 inh HTS	EWS-Fli block	AF4-AF9 inh	HIV Env fusion
CCCC(NC(=O)c1c(C)noc1C)C12CC3CC(CC(C3)C1)C2 (stereo not given)	-	-	-	-	-	60
CCOC(=O)C1=C(c2ccccc2)NC(SCC(=O)Nc2ccc(C)cc2)=C(C#N)C1c1ccco1 (stereo not given)	-	.	.	-	-	.
CN(C)CC(=O)N1CC2(C1)[C@@H](c1ccccc1)[C@@H](CO)N2S(=O)(=O)c1ccccc1	.	-	-	-	-	.
Cc1ccc(S(=O)(=O)Nc2ccc3c(c2)CC(=O)N([C@H](C)CO)C[C@H](C)[C@@H](CN(C)C(=O)Nc2ccc4c(c2)OCO4)O3)cc1	.	-	-	-	-	-
CC(Oc1ccccc1)C(=O)Nc1nc(-c2ccccn2)cs1 (stereo not given)	-	-	-	-	-	-
C[C@@H]1CN([C@@H](C)CO)C(=O)c2cccc(NC(=O)NC3CCCCC3)c2O[C@H]1CN(C)C(=O)Nc1ccc2c(c1)OCO2	.	.	-	-	-	-
Cc1ccc(NC(=O)[C@@H]2CCCN2S(=O)(=O)c2ccccc2F)cc1S(=O)(=O)N1CCOCC1	-	-	-	.	.	-
C[C@@H]1CCCCO[C@@H](CN(C)S(=O)(=O)c2ccc(Cl)cc2)[C@H](C)CN([C@H](C)CO)C(=O)c2cc(NC(=O)CCC(F)(F)F)ccc2O1	.	-	-	-	-	-
COc1cccc(-n2c(SCC(=O)N3CCc4ccccc43)nnc2-c2c[nH]c3ccccc23)c1	-	-	-	-	-	56.0
O=C(NC(Cc1ccccc1)C(=O)NC(Cc1ccccc1)C(=O)O)c1ccccc1 (stereo not given)	-	-	-	-	-	-
COc1ccc(C(=O)NCCc2c[nH]c3ccccc23)cc1S(=O)(=O)N1CCCCC1C (stereo not given)	-	-	-	-	-	-
COc1ccccc1-c1cn(CC[C@@H]2CC[C@@H](NC(=O)c3cnccn3)[C@H](CO)O2)nn1	.	-	.	.	-	.
CO[C@@H]1CN(C)C(=O)c2ccc(NC(=O)c3ccc(-c4ccccc4)cc3)cc2OC[C@H](C)NC[C@@H]1C	.	-	64.6	-	-	-
COc1cccc(C(=O)Nc2sc3c(c2C(=O)O)CCCC3)c1	-	-	-	-	-	-
Cc1ccc(/C=N/NC(=O)c2cc(-c3ccncc3)nc3ccccc23)o1	-	-	-	.	-	-
Cc1ccc(S(=O)(=O)NCc2ccccc2)cc1C(=O)N1CCCCCCC1	-	-	-	-	-	65.8
Cc1ccc(S(=O)(=O)N2CCCCC2)cc1NC(=O)c1nn(C)c(=O)c2ccccc12	-	-	-	-	-	65.9
COc1ccc(C(=O)Nc2cc(C)nn2-c2nc3ccccc3[nH]2)c(OC)c1	-	-	-	-	-	-
CCCN1CCC2(CC1)CN(Cc1ccc3c(c1)OCO3)[C@H](CO)c1[nH]c3cc(OC)ccc3c12	.	-	.	-	30	.
Cc1cccc(Cn2nc(C)c(NC(=O)c3ccc(F)cc3)c2C)c1	-	.	-	-	-	-
COc1cccc(/C=C/C(=O)c2ccc3c(c2)OCO3)c1OC	-	.	.	.	.	.
CC(C)(C)Nc1scc(-c2ccccc2)[n+]1-c1ccccc1	-	-	-	-	28	-
COc1ccc(C(=O)NCCc2ccc(Cl)cc2)cc1S(=O)(=O)N1CCCCC1C (stereo not given)	-	-	-	-	-	89.2
